From ChEMBL document CHEMBL3822382 (Eur J Med Chem, 2016)
Activity calls are given as the source filed them. No cut-off for these calls is given here.

Tests used:
Sus scrofa = organism: Sus scrofa; assay: Inhibition of porcine brain alpha/beta tubulin polymerization at 5 uM measured every 20 sec by microplate reader analysis
[1] = Growth inhibition of human 518A2 cells after 72 hrs by MTT assay; format: functional, cell-based; conditions: 518A2, 72 h
Outline: (§1)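 5000 cells/well exposed for 72 h to dilution series of 100 µM–5 pM, with DMSO as solvent control. MTT 0.5 mg/mL final for 2 h, absorbance at 570/630 nm. Percentage viable cells taken versus DMSO controls; IC50 from dose–response curves, mean of four independent experiments.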

HT-29 [2] = assay: Growth inhibition of combretastatin A-4 resistant human HT-29 cells after 72 hrs by MTT assay; format: functional, cell-based; conditions: HT-29, 72 h; outline: as §1
HT-29 [3] = assay: Growth inhibition of combretastatin A-4 resistant human HT-29 cells after 24 hrs by MTT assay; format: functional, cell-based; conditions: HT-29, 24 h
Outline: (§2)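 Cells seeded at 5000/well (Ea.hy926 10,000/well) and exposed for 24 h to dilution series of 100 µM–5 pM, with DMSO as solvent control. MTT (0.5 mg/mL final) for 2 h. Formazan dissolved in SDS/acetic acid/DMSO and read at 570 nm against a 630 nm background. Viability taken relative to DMSO controls; IC50 from dose–response curves, mean of four independent experiments.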

[4] = Growth inhibition of human EAhy926 cells after 24 hrs by MTT assay; format: cell-based; conditions: EA.hy 926, 24 h; outline: as §2
[5] = Growth inhibition of human KB-V1/Vbl cells after 24 hrs by MTT assay; format: functional; outline: as §2
[6] = Growth inhibition of human HCT116 cells expressing wild type p53 after 72 hrs by MTT assay; format: functional, cell-based; conditions: HCT-116, 72 h
Outline: (§3)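 HCT-116 cells, p53 wild-type or p53-/-, seeded at 5000/well and treated 72 h with dilution series (100 µM–5 pM) or DMSO. MTT 0.5 mg/mL for 2 h, absorbance at 570/630 nm. Viability relative to DMSO controls; IC50 from dose–response curves, mean of three independent experiments ± S.D.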

[7] = Growth inhibition of p53 null human HCT116 cells after 72 hrs by MTT assay; format: functional, cell-based; conditions: HCT-116, 72 h; outline: as §3
[8] = Growth inhibition of chicken cardiomyocytes after 48 hrs by MTT assay; conditions: Gallus gallus, Cardiomyocyte
Outline: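 Chicken heart fibroblasts explanted from 10-day-old embryos, seeded at 10,000/well; cardiomyocytes seeded at 20,000/well. Dilution series given for 48 h, DMSO as control. MTT 0.5 mg/mL for 2 h, absorbance at 570/630 nm. Viability versus DMSO controls; IC50 from dose–response curves, mean of three independent experiments.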

[9] = Cell cycle arrest in human HCT116 cells expressing wild type p53 assessed as accumulation at subG1 phase at 50 nM after 24 hrs by propidium iodide staining-based flow cytometry (reference value: 7.1%); format: functional; conditions: HCT-116
[10] = Cell cycle arrest in human HCT116 cells expressing wild type p53 assessed as accumulation at S phase at 100 nM after 24 hrs by propidium iodide staining-based flow cytometry (reference value: 15.3%); format: functional; conditions: HCT-116
[11] = Cell cycle arrest in human HCT116 cells expressing wild type p53 assessed as accumulation at S phase at 50 nM after 24 hrs by propidium iodide staining-based flow cytometry (reference value: 15.3%); format: functional; conditions: HCT-116
[12] = Cell cycle arrest in human HCT116 cells expressing wild type p53 assessed as accumulation at G2/M phase at 100 nM after 24 hrs by propidium iodide staining-based flow cytometry (reference value: 21%); format: functional; conditions: HCT-116
[13] = Cell cycle arrest in human HCT116 cells expressing wild type p53 assessed as accumulation at G2/M phase at 50 nM after 24 hrs by propidium iodide staining-based flow cytometry (reference value: 21%); format: functional; conditions: HCT-116
[14] = Cell cycle arrest in human MCF7/Topo cells assessed as accumulation at subG1 phase at 100 nM after 24 hrs by propidium iodide staining-based flow cytometry (reference value: 4.6%); format: functional
[15] = Cell cycle arrest in human MCF7/Topo cells assessed as accumulation at G1 phase at 100 nM after 24 hrs by propidium iodide staining-based flow cytometry (reference value: 47.8%); format: functional
[16] = Cell cycle arrest in human MCF7/Topo cells assessed as accumulation at S phase at 100 nM after 24 hrs by propidium iodide staining-based flow cytometry (reference value: 16%); format: functional
[17] = Cell cycle arrest in human MCF7/Topo cells assessed as accumulation at G2/M phase at 100 nM after 24 hrs by propidium iodide staining-based flow cytometry (reference value: 31.6%); format: functional
[18] = Cell cycle arrest in human HCT116 cells expressing wild type p53 assessed as apoptotic index ratio at 50 nM after 24 hrs by propidium iodide staining-based flow cytometry relative to control; format: functional; conditions: HCT-116
[19] = Cell cycle arrest in human HCT116 cells expressing wild type p53 assessed as G2/M index ratio at 50 nM after 24 hrs by propidium iodide staining-based flow cytometry relative to control; format: functional; conditions: HCT-116
[20] = Cell cycle arrest in human MCF7/Topo cells assessed as G2/M index ratio at 100 nM after 24 hrs by propidium iodide staining-based flow cytometry relative to control; format: functional
EA.hy 926 [21] = assay: Antivascular activity in human EAhy926 cells assessed as induction of retraction of cells to nodes at 250 nM after 16 hrs by light microscopic analysis; format: functional, cell-based
Outline: (§4)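 Ea.hy926 cells (100,000/well) were seeded on Matrigel-coated coverslips and allowed 12 h to form vessel-like networks. Test agent (CA-4 100 nM; indoles 250 nM) or DMSO was then added for 16 h, and networks were documented by light microscopy. Viability was checked by 2 h MTT (0.5 mg/mL) relative to DMSO controls.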

EA.hy 926 [22] = assay: Antivascular activity in human EAhy926 cells assessed as change in cell morphology from stretched to rounded form at 250 nM after 16 hrs by light microscopic analysis; format: functional, cell-based; outline: as §4
EA.hy 926 [23] = assay: Antivascular activity in human EAhy926 cells assessed as disruption of preformed blood vessel lke network at 250 nM after 16 hrs by matrigel based tube formation assay; format: functional, cell-based; outline: as §4
[24] = Cytotoxicity against human EAhy926 cells assessed as cell viability at 250 nM after 16 hrs by MTT assay relative to control; format: cell-based, EA.hy 926; conditions: read-out: Activity
Outline: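 Ea.hy926 cells (100,000/well) placed on Matrigel-coated coverslips and left 12 h to form networks, then given 250 nM for 16 h. Viability measured by 2 h incubation with 0.5 mg/mL MTT and formazan absorbance, calculated relative to DMSO controls.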

Chorioallantoic membrane = assay: Antivascular activity in fertilized white leghorn egg chorioallantoic membrane assessed as disruption of preformed blood vessel at 2.5 to 5 nmol after 24 to 48 hrs by stereomicroscopic analysis; format: functional, tissue-based; conditions: Gallus gallus
[25] = Cytotoxicity against fertilized white leghorn chicken embryos in CAM model assessed as lethality at 5 nmol after 24 hrs relative to control; format: organism-based, Gallus gallus; conditions: in vivo
Outline: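 Day-5 fertilized eggs (37 °C, 50-60% humidity) windowed, with 6 mm silicon rings placed on CAM vessels and incubated a further 24 h. Compound diluted to 500 µM in PBS and pipetted inside the ring (10 µL = 5 nmol); DMSO control. Vessel changes documented by stereomicroscopy at 0, 12 and 24 h.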

| Structure (SMILES) | inhibition (Sus scrofa) | IC50 [1] | IC50 (HT-29 [2]) | IC50 (HT-29 [3]) | IC50 [4] | IC50 [5] | IC50 [6] | IC50 [7] | IC50 [8] | Activity [9] | Activity [10] | Activity [11] | Activity [12] | Activity [13] | Activity [14] | Activity [15] | Activity [16] | Activity [17] | Ratio [18] | Ratio [19] | other results |
| --- | --- | --- | --- | --- | --- | --- | --- | --- | --- | --- | --- | --- | --- | --- | --- | --- | --- | --- | --- | --- | --- |
| COc1cc(-c2ncn(C)c2-c2ccc3c(c2)c(Cl)cn3C)cc(OC)c1OC | Active | 18.2 nM | 15.6 nM | 26.2 nM | 24.6 nM | 26 nM | 9.5 nM | 26.2 nM | 1870 nM | 30.6% | 7.8% | 11.1% | 50.5% | 14.6% | 30.7% | 16.5% | 9.9% | 42.9% | 24.4 | 0.9 | Ratio [20]: 3.9; Activity (EA.hy 926 [21]): Active; Activity (EA.hy 926 [22]): Active; Activity (EA.hy 926 [23]): Active; viability at 16 h, 0.25 µM [24]: > 90%; Activity (Chorioallantoic membrane): inactive; mortality at 24 h [25]: 80% |
| COc1cc(-c2ncn(C)c2-c2ccc3c(c2)c(Cl)cn3C)cc(Br)c1OC.Cl | inactive | 28.2 nM | 23.4 nM | 31.3 nM | 29.9 nM | 25.4 nM | 27.4 nM | 21.3 nM | 3970 nM | 16.2% | 5.4% | 12.7% | 59.7% | 17.2% | 24.6% | 14.4% | 8.6% | 52.4% | 10.2 | 0.9 | Ratio [20]: 5.5; Activity (EA.hy 926 [21]): Active; Activity (EA.hy 926 [22]): Active; Activity (EA.hy 926 [23]): Active; viability at 16 h, 0.25 µM [24]: > 90%; Activity (Chorioallantoic membrane): inactive; mortality at 24 h [25]: 33% |
